Published values gathered from unrelated publications.
Lines come from different studies, so protocols differ.
Target: Mitogen-activated protein kinase kinase kinase 14 (MAP3K14, Homo sapiens, UniProt Q99558)

CN(c1ccnc(CNc2nc(Nc3ccc4c(c3)CC(=O)N4)ncc2C(F)(F)F)n1)S(C)(=O)=O  remaining binding (cell-free assay, competition with immobilised ligand; 1 µM): 65%
CC1CCCN1c1nccc(-c2cnn3ncccc23)n1 (centres unmarked)  remaining binding (binding, competition with immobilised ligand; 1 µM): 100%
COc1ncc2cc3ccccc3nc2c1C#N  remaining binding (cell-free assay, competition with immobilised ligand; 5 µM): 76%
O=C(NCc1ncc(C(F)(F)F)cc1Cl)c1ccc2c(c1)C1(CCS(=O)(=O)CC1)[C@@H](C1CC1)N2S(=O)(=O)c1ccc(F)cc1  remaining binding (cell-free assay, competition with immobilised ligand; 1 µM): 71%
FC(F)(F)Oc1cccc(-c2cnc3ccc(-c4ccncc4)nn23)c1  remaining binding (cell-free assay, competition with immobilised ligand; 5 µM): 37%
CNC(=O)[C@@H]1CC[C@@H](n2c(-c3ccc4cnccc4c3)nc3ccc(C(=O)NCc4cccc(C(N)=O)c4)cc32)C1  remaining binding (binding, competition with immobilised ligand; 1 µM): 100%
Nc1ncc2c(n1)-c1c([nH]c3ccc(C#CC4CC4)cc13)CCCC2  remaining binding (binding, competition with immobilised ligand; 1 µM): 73%
COc1cnc(Nc2cccc(S(N)(=O)=O)c2)nc1N1CCN(c2ccccc2)CC1  remaining binding (binding, competition with immobilised ligand; 1 µM): 96%
c1ccc(N2CCN(Cc3nc4ccccc4[nH]3)CC2)nc1  remaining binding (binding, competition with immobilised ligand; 1 µM): 94%
N[C@@H]1CCN(c2nccc(-c3cnn4ncccc34)n2)C1  remaining binding (binding; 1 µM): 91%
O=C(NCCCN1CCOCC1)c1ccc(Nc2ncc(Cl)c(-c3ccc(Cl)s3)n2)cc1  remaining binding (binding, competition with immobilised ligand; 1 µM): 49%
O=C(Nc1c[nH]nc1C(=O)NC1CCNCC1)c1cc(F)cc(F)c1  remaining binding (binding, competition with immobilised ligand; 1 µM): 100%
CN(C)c1nccc(-c2cnn3ncccc23)n1  remaining binding (binding, competition with immobilised ligand; 1 µM): 74%
CN(C)C(=O)Cn1cc(-c2nc(C3(c4ccc(-c5cnc(N)nc5)cc4)CC3)no2)cn1  remaining binding (cell-free assay, competition with immobilised ligand; 1 µM): 83%
CN(C)c1ncc(F)c(-c2cnn3ncccc23)n1  remaining binding (binding, competition with immobilised ligand; 1 µM): 75%
CC(=O)N1CCC(c2ccc(C(=O)NC(=N)N)cc2C(F)(F)F)CC1  remaining binding (cell-free assay, competition with immobilised ligand; 1 µM): 100%
CN(c1nccc(-c2cnn3ncccc23)n1)C1CC1  remaining binding (binding; 1 µM): 100%
CCCCN(CCCC)C(=O)CN1C[C@H](c2cc(OC)c3c(c2)OCO3)[C@@H](C(=O)O)[C@@H]1CC(C)(C)CCC  remaining binding (cell-free assay, competition with immobilised ligand; 1 µM): 100%
O=C(c1ccc(Nc2nccc(-c3cc4ccccc4s3)n2)cc1)N1CCC(N2CCCC2)CC1  remaining binding (binding, competition with immobilised ligand; 1 µM): 59%
COc1ccnn2ncc(-c3ccnc(N(C)C)n3)c12  remaining binding (binding; 1 µM): 78%
